Ba/F3 V617F tox: loss of viability in JAK2V617F-driven Ba/F3 cells; 1.1% of 220,000 active; Ba/F3 EpoR-JAK2V617F viability, ATP luminescence; inhibition, % at 5.6 µM; AID 1446;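 active = inhibition above the campaign mean plus 3 SD over all tested compounds, cut at about 24% in these data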;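 note: cytokine-independent growth of Ba/F3 cells driven by EpoR plus mutant JAK2; 0% = DMSO-treated cells and 100% = JAK inhibitor I control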
bCat nuc transl: beta-catenin nuclear translocation modulation; HeLa beta-catenin nuclear translocation, immunofluorescence imaging; nuclear translocation activity, % at 5 µM; 0.3% of 190,000 active;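 active = nuclear translocation activity above 50% at 5 µM, with a well cell count of 50 or more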;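 note: per-cell ratio of nuclear to cytoplasmic median beta-catenin stain intensity; plate controls were DMSO negative control for no effect and GSK-3 inhibitor IX positive control for full effect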
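Technique: fluorescence imaging of beta-catenin antibody stain plus DAPI / Material: human HeLa cell line / Incubation: compound treatment 24 h, 37°C, 5% CO2 / Read-out basis: % activation of per-cell nuclear versus cytoplasmic median beta-catenin signal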
BaF3 tox: parental Ba/F3 viability inhibition as JAK2V617F counter-screen | CellTiter-Glo ATP luminescence | inhibition, % at 5.6 µM | 1.1% of 220,000 active | AID 1486;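 active = inhibition above a per-campaign cutoff, the mean inhibition of all tested compounds plus 3 SD, cut at about 27% in these data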;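 note: 0% = DMSO wells and 100% = JAK Inhibitor I control wells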
MT stabilize HCS: microtubule stabilizers in HeLa cells; % tubulin-high responders, % at 10 µM; HeLa tubulin immunostaining HCS, 24 h; share of cells brighter than vehicle mean+2SD; 0.83% of 200,000 active; AID 2205;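 active = plate Z-score above 3 for both tubulin-high and condensed-nucleus cell shares, with cell loss under 80%, at 10 µM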;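 note: anti alpha tubulin signal scored within the nucleus-defined area of each cell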
APP transl inh: APP translation inhibition; SH-SY5Y APP 5'UTR-luciferase reporter, luminescence; inhibition, % at 2 µM; 0.82% of 190,000 active; AID 1285;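 active = inhibition above a set limit, derived from the sample mean plus 3 SD, cut at about 45% in these data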
IEC-6 cytotox: kills IEC-6 intestinal cells in KLF5 counter-screen; IEC-6 cytotoxicity, luminescence viability; AID 1825; 0.78% of 290,000 active; inhibition, % at 5 µM;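 note: 0% = plate median of test compound wells and 100% = cytotoxic reference compound wells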
IEC-6 tox confirm: IEC-6 cytotoxicity, confirmation assay. inhibition, % at 5 µM. IEC-6 rat intestinal epithelial viability, luminescence. shares compounds with IEC-6 cytotox. 63% of 1,900 active;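 note: 0% = vehicle and 100% = reference cytotoxic drug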
Starred values were filed as active, the others as inactive. Hits are enriched below; roughly 2.2% of the tested compounds scored in any of these assays. Cut-off read from the data, not from the text of the source, unless noted: active = inhibition above about 22%; inactive = the rest.

Screening COc1ccc(C(=O)/C=C2\Sc3ccccc3N2C)cc1 returned Ba/F3 V617F tox 2, bCat nuc transl 0, BaF3 tox 4, MT stabilize HCS 2, APP transl inh -195 and IEC-6 cytotox -2.
Screening Cc1ccc(NCc2ccc(C)s2)cc1 returned IEC-6 cytotox -4.
For O=C1C(Cl)=C(NCc2cccnc2)C(=O)c2ccccc21 the results were IEC-6 cytotox 99* and IEC-6 tox confirm 57*.
`CCOc1cc(C(=O)N2CCC(CC3CC(c4ccc(Cl)cc4)=NO3)(C(=O)NCC3CCCCC3)CC2)cc(OCC)c1OCC` (centres undefined) gave IEC-6 cytotox 3.
For COc1cc(NC2CCCCC2O)c2nc(-c3ccc(Cl)cc3)ccc2c1 (centres undefined) the results were Ba/F3 V617F tox -3, bCat nuc transl 2, BaF3 tox 0, IEC-6 cytotox 23* and IEC-6 tox confirm 11.
Screening COc1ccc(C2=NN(C(=O)CSc3nc4ccccc4s3)C(c3ccc(OC)cc3)C2)cc1 (centres undefined) returned Ba/F3 V617F tox -4, bCat nuc transl 3, BaF3 tox 5, MT stabilize HCS 1, APP transl inh 8 and IEC-6 cytotox 6.
`COc1ccc(-c2cc(-c3ccc(C)cc3)n[nH]2)c(O)c1` gave IEC-6 cytotox -1.
`CCCN(CCC)C(=O)C1CCCN(S(=O)(=O)c2ccc3c(c2)oc(=O)n3C)C1` (centres undefined) gave IEC-6 cytotox 2.
COc1ccc(/C=N/N(C)C2=NCCN2)c(OC)c1OC was read as IEC-6 cytotox 3.
For Nc1ccc(S(=O)(=O)c2ccccc2)nc1 the results were IEC-6 cytotox -7.
`CCCC(=O)NC(c1ccc(Cl)cc1)c1ccc2cccnc2c1O` (centres undefined) gave IEC-6 cytotox 40* and IEC-6 tox confirm 67*.
COc1cc(OC)cc(C(=O)N/N=C/c2ccc(OC)c(COc3ccc(F)cc3)c2)c1 was read as Ba/F3 V617F tox 10, bCat nuc transl 213*, BaF3 tox 55*, MT stabilize HCS 16, APP transl inh 87*, IEC-6 cytotox 65* and IEC-6 tox confirm 40*.
`O=C(Nc1ccc2nc3n(c(=O)c2c1)CCCCC3)c1cc([N+](=O)[O-])ccc1F` gave IEC-6 cytotox 62* and IEC-6 tox confirm 16.
`Cc1c(C(=O)NCC2CCCO2)oc2ccc(S(=O)(=O)N3CCCC3)cc12` (centres undefined) gave Ba/F3 V617F tox 2, BaF3 tox 6, MT stabilize HCS 3, APP transl inh 7 and IEC-6 cytotox 0.
Screening COc1cc(OC)cc(-c2oc3cccnc3c2C#CCCO)c1 returned IEC-6 cytotox 25* and IEC-6 tox confirm 17.
For CN(Cc1nnc(-c2ccc(F)cc2)o1)c1ccccc1 the results were IEC-6 cytotox 2.
`Cc1cc(C)cc(C(=O)OCC(=O)NCc2cccs2)c1` gave Ba/F3 V617F tox -4, bCat nuc transl -2, BaF3 tox 2, MT stabilize HCS 2, APP transl inh -1 and IEC-6 cytotox 3.
CCOC(=O)c1nn(-c2ccccc2)c2nnc(Cc3ccc(C)cc3)c(=O)n12 was read as Ba/F3 V617F tox 5, bCat nuc transl -2, BaF3 tox 8, MT stabilize HCS 2, APP transl inh 1 and IEC-6 cytotox 0.
Cc1csc2sc(-c3ccnc(SCC(=O)NCc4ccccc4)n3)c(C)c12 was read as Ba/F3 V617F tox 81*, bCat nuc transl 1, BaF3 tox 60*, IEC-6 cytotox 74* and IEC-6 tox confirm 65*.
Screening COc1cc2c(cc1OC)C(C)N(C(=O)Nc1cc(C)cc(C)c1)CC2 (centres undefined) returned IEC-6 cytotox 76* and IEC-6 tox confirm 55*.
For CCc1ccc(OC)c(S(=O)(=O)Nc2ccc(Cc3ccncc3)cc2)c1 the results were IEC-6 cytotox 25* and IEC-6 tox confirm 13.
Screening COc1ccc(OCc2cc(/C=N\NC(=O)c3ccccc3)ccc2OC)cc1 returned IEC-6 cytotox 33* and IEC-6 tox confirm 9.
Nc1ccc2oc(-c3ccccc3Cl)nc2c1 was read as Ba/F3 V617F tox 3, bCat nuc transl -1, BaF3 tox 4, MT stabilize HCS 4, APP transl inh -10 and IEC-6 cytotox 1.
`CN(C)CCNC(=O)C(=O)Nc1cc2c3c(c1)CCN3C(=O)CC2` gave IEC-6 cytotox 1.
CCOc1ccc(/C=N/Nc2ccc(Cl)nn2)c(O)c1 was read as IEC-6 cytotox 94* and IEC-6 tox confirm 5.
`Cc1cc(C)cc(C(=O)N2CC(=O)Nc3ccccc32)c1` gave Ba/F3 V617F tox 78*, bCat nuc transl 154*, BaF3 tox 82*, MT stabilize HCS 28*, APP transl inh 92*, IEC-6 cytotox 89* and IEC-6 tox confirm 57*.
`Cc1ccc(S(=O)(=O)Nc2ccc3c4c(cccc24)CC3)c(C)c1` gave Ba/F3 V617F tox 4, BaF3 tox 13, MT stabilize HCS 42*, APP transl inh 4, IEC-6 cytotox 26* and IEC-6 tox confirm 39*.
`CN(C(=O)COc1ccc(Cl)cc1Br)C1CCCCC1` gave IEC-6 cytotox 8.
S=C(NCCSCc1ccc(Cl)cc1Cl)Nc1ccccc1 was read as Ba/F3 V617F tox -3, bCat nuc transl -1, BaF3 tox 7, MT stabilize HCS 1, APP transl inh -4 and IEC-6 cytotox 3.
For COc1ccc(-c2c(C)nn3c(Cl)c(C)c(C)nc23)cc1 the results were IEC-6 cytotox -2.
CCOc1ccc2nc(N/C(N)=N/C(=S)Nc3cccc(C)c3)nc(C)c2c1 was read as Ba/F3 V617F tox -2, bCat nuc transl -3, BaF3 tox 3, MT stabilize HCS 3, APP transl inh 3 and IEC-6 cytotox -1.
`O=S(=O)(NC1=NCCCCC1)c1ccccc1Cl` gave Ba/F3 V617F tox -4, bCat nuc transl 1, BaF3 tox 0 and IEC-6 cytotox -4.
`COc1ccc(/C=N/NC(=O)c2[nH]c3ccc(Br)cc3c2-c2ccccc2)cc1` gave Ba/F3 V617F tox 96*, bCat nuc transl 42, BaF3 tox 93*, MT stabilize HCS 14*, APP transl inh 97*, IEC-6 cytotox 73* and IEC-6 tox confirm 83*.
CCCCCCCCCCn1ccc(=N)cc1 was read as Ba/F3 V617F tox 99*, bCat nuc transl 6, BaF3 tox 100*, IEC-6 cytotox 66* and IEC-6 tox confirm 72*.

High-throughput results deposited in PubChem by several laboratories.
